Results as given in PMC3755449 (Nature communications, 2013).
Where a name gives a salt, the structure may show the parent alone.

B1: Untagged RON2L peptide (peptide)
peptide: DITQQAKDIGAGPVASCFTTRMSPPQQICLNSVVNTALSTSTQSAMK

Legend:
[1] = test system: P. falciparum clone FVO merozoites invading RBCs; assay: Invasion assay using purified invasive merozoites; assay type: cell-based, Plasmodium falciparum; settings: 25 and 50 μM
Outline: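 Merozoites come from an FVO line selected for prolonged free-merozoite survival. Synchronized schizonts are gradient-purified, ruptured 3 hr at 37°C, and merozoites are filtered twice through 1.2 μm. About 5×10⁷ merozoites are gassed with 2.5×10⁷ pre-warmed RBCs and a range of compound concentrations for 3–4 hr at 37°C. Free merozoites are removed at 50 g for 7 min. Rings are counted by SYBR green/MitoTracker flow cytometry; IC50 by nonlinear regression.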

[2] = test system: schizont-infected RBCs (FVO clone); assay: Schizont rupture assay; assay type: cell-based, Plasmodium falciparum; settings: 30 μM
[3] = test system: AMA1 secretion onto merozoite surface; assay: IFA of AMA1 secretion from micronemes; assay type: cell-based, Plasmodium falciparum; settings: non-permeabilizing IFA, 60 μM
Outline: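 Schizonts rupture with or without test compound (60 μM) present beforehand. Released merozoites are probed with polyclonal anti-AMA1 antibodies by immunofluorescence under non-permeabilizing conditions to assess surface AMA1.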

[4] = biological target: Recombinant, his-tagged AMA1 (apical membrane antigen 1), 3D7 allele (Plasmodium falciparum (3D7 allele)) (UniProt Q7KQK5); assay: AlphaScreen or HTRF

Row | Molecule | inhibition of merozoite invasion [1] | merozoite release from schizont-infected RBCs [2] | AMA1 secretion from micronemes [3] | IC50 [4]
1 | CN(C)CCCN1c2ccccc2C(C)(C)c2ccccc21 [NCGC00014044, Dimetacrine] | inhibited merozoite invasion | not affected |  | 
2 | Clc1cccc(C(c2ccc3[nH]cnc3c2)n2ccnc2)c1 (stereo not drawn) [NCGC00181034, Liarozole hydrochloride] | inhibited merozoite invasion | not affected | not affected | 
3 | B1 |  |  |  | 100 nM
